From ChEMBL document CHEMBL1155452, “Oncocin (VDKPPYLPRPRPPRRIYNR-NH2): a novel antibacterial peptide optimized against gram-negative human pathogens” (J Med Chem, 2010)

How the values were obtained:
Enterobacter cloacae [1] = test: Antimicrobial activity against Enterobacter cloacae Ha089 after 20 hrs by broth microdilution method; assay type: functional; settings: Ha089, 20 h
Summary of the method: (§1)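 Pathogens grown overnight on Columbia agar. Colonies suspended in 0.9% saline to OD 0.1, diluted 1:300 in 1% TSB, final (1-2) × 10^5 cfu/well. Peptides 2-fold serially diluted in 1% TSB from 128 to typically 0.5 μg/mL. Incubation at 37 °C; A595 read after 20 ± 2 h. MIC is the lowest concentration with absorbance not above medium only. Triplicate.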

Enterobacter cloacae [2] = test: Antimicrobial activity against Enterobacter cloacae Ha89 after 20 hrs by broth microdilution method; assay type: functional; settings: Ha89, 20 h; summary of the method: as §1
Enterobacter cloacae [3] = test: Antimicrobial activity against Enterobacter cloacae 34654 after 20 hrs by broth microdilution method; assay type: functional; settings: Enterobacter cloacae, 34654, 20 h; summary of the method: as §1
Serum [4] = test: Stability in 25% mouse serum assessed as peptide-13 level at 75 ug/ml after 2 hrs by MALDI-TOF-MS analysis; assay type: ADME, cell-free
Summary of the method: (§2)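 Peptide at 75 μg/mL final in pooled mouse serum (undiluted or 25% v:v aqueous), 37 °C. Triplicate aliquots taken at 0, 30, 60, 120 and 240 min and precipitated with 3% TCA on ice for 10 min. Supernatant neutralized with NaOH and analysed by RP-HPLC on C18 with TFA-containing gradient. Amounts expressed relative to 0 min; metabolites identified by MALDI-TOF-MS.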

Proteus vulgaris = test: Antimicrobial activity against Proteus vulgaris ICB 9081 after 20 hrs by broth microdilution method; assay type: functional; settings: ICB 9081, 20 h; summary of the method: as §1
Escherichia coli [5] = test: Antimicrobial activity against Escherichia coli 455/7 after 20 hrs by broth microdilution method; assay type: functional; settings: 455/7, 20 h; summary of the method: as §1
SH-SY5Y = test: Cytotoxicity against human SH-SY5Y cells at 600 ug/ml after 24 hrs by MTT assay; assay type: cell-based
Summary of the method: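 HeLa (1.5 × 10^4/well, seeded overnight) or SH-SY5Y (2 × 10^4/well, differentiated 5 days with 10 μM trans-retinoic acid) in DMEM/Ham's F-12 with 5% or 15% FBS. Peptide added at 600 μg/mL for 24 h at 37 °C, 5% CO2. MTT 0.5 mg/mL for 4 h, then SDS/HCl for 16 h; A590 read against 650 nm. Normalized to PBS (100%); DMSO 12% as positive control.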

Acinetobacter baumannii [6] = test: Antimicrobial activity against Acinetobacter baumannii ICB 14072 after 20 hrs by broth microdilution method; assay type: functional; settings: ICB 14072, 20 h; summary of the method: as §1
Pseudomonas aeruginosa [7] = test: Antimicrobial activity against Pseudomonas aeruginosa DSM 3227 after 20 hrs by broth microdilution method; assay type: functional; settings: DSM 3227, 20 h
Summary of the method: (§3)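 Pathogenic strains grown overnight on Columbia agar, colonies suspended in 0.9% saline to OD 0.1, diluted 1:300 in 1% TSB; final (1-2) × 10^5 cfu/well. Peptides 2-fold serially diluted in 1% TSB from 128 μg/mL, typically to 0.5 μg/mL. Incubated 37 °C, absorbance at 595 nm after 20 ± 2 h, in triplicate; MIC = lowest concentration with absorbance not exceeding medium only.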

Pseudomonas aeruginosa [8] = test: Antimicrobial activity against Pseudomonas aeruginosa 70108001 after 20 hrs by broth microdilution method; assay type: functional; settings: Pseudomonas aeruginosa, 70108001, 20 h; summary of the method: as §3
[9] = Stability in 25% mouse serum assessed as half life at 75 ug/ml by MALDI-TOF-MS analysis; assay type: ADME, cell-free; summary of the method: as §2
Klebsiella pneumoniae = test: Antimicrobial activity against Klebsiella pneumoniae ATCC 12657 after 20 hrs by broth microdilution method; assay type: functional; settings: ATCC 12657, 20 h; summary of the method: as §1
Enterobacter cloacae [10] = test: Antimicrobial activity against Enterobacter cloacae Ha088 after 20 hrs by broth microdilution method; assay type: functional; settings: Ha088, 20 h; summary of the method: as §1
Stenotrophomonas [11] = test: Antimicrobial activity against Stenotrophomonas ICB 308054 after 20 hrs by broth microdilution method; assay type: functional; settings: ICB 308054, 20 h; summary of the method: as §1
Acinetobacter baumannii [12] = test: Antimicrobial activity against Acinetobacter baumannii ICB 9250 after 20 hrs by broth microdilution method; assay type: functional; settings: ICB 9250, 20 h; summary of the method: as §1
[13] = Drug uptake in Escherichia coli BL21 AI assessed as intracellular localization at 30 ug/ml after 20 mins by confocal fluorescence microscopy; assay type: ADME, cell-based; settings: escherichia coli bl21, 20 min; in the assay text read “30 uM” for “30 ug/ml”
Summary of the method: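 E. coli BL21 AI overnight culture diluted to 1.5 × 10^7 cells/mL in 1% TSB. 5(6)-Carboxyfluorescein N-terminally labelled peptide added at 30 μmol/L final, with 60-fold molar excess of TAMRA to quench extracellular fluorescence. Imaged at room temperature at 20 and 50 min by confocal laser scanning microscopy (488 nm excitation), with phase contrast.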

Escherichia coli [14] = test: Antibacterial activity against Escherichia coli BL21 AI after 20 hrs by broth microdilution assay; assay type: functional
Summary of the method: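 Nutrient-broth overnight cultures diluted in 1% TSB; E. coli BL21AI 7.5 × 10^5 cells/well, M. luteus ATCC 10240 2 × 10^6 cells/well. Peptides serially 2-fold diluted in 1% TSB from 128 to typically 0.5 μg/mL. Incubation at 37 °C; A595 read after 20 ± 2 h. MIC is the lowest concentration with absorbance not above medium only. Triplicate.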

Acinetobacter baumannii [15] = test: Antimicrobial activity against Acinetobacter baumannii M17 after 20 hrs by broth microdilution method; assay type: functional; settings: M17, 20 h; summary of the method: as §1
Pseudomonas aeruginosa [16] = test: Antimicrobial activity against Pseudomonas aeruginosa 60909001 after 20 hrs by broth microdilution method; assay type: functional; settings: Pseudomonas aeruginosa, 60909001, 20 h; summary of the method: as §3
Pseudomonas aeruginosa [17] = test: Antimicrobial activity against Pseudomonas aeruginosa 60811001 after 20 hrs by broth microdilution method; assay type: functional; settings: Pseudomonas aeruginosa, 60811001, 20 h; summary of the method: as §3
[18] = Stability in 100% mouse serum assessed as half life at 75 ug/ml by MALDI-TOF-MS analysis; assay type: ADME, cell-free; summary of the method: as §2
Serum [19] = test: Stability in 25% mouse serum assessed as peptide-13 level at 75 ug/ml after 30 mins by MALDI-TOF-MS analysis; assay type: ADME, cell-free; settings: 0.5 h; summary of the method: as §2
Escherichia coli [20] = test: Antimicrobial activity against Escherichia coli 70502001 after 20 hrs by broth microdilution method; assay type: functional; settings: Escherichia coli, 70502001, 20 h; summary of the method: as §1
Acinetobacter baumannii [21] = test: Antimicrobial activity against Acinetobacter baumannii ICB 14067 after 20 hrs by broth microdilution method; assay type: functional; settings: ICB 14067, 20 h; summary of the method: as §1
Escherichia coli [22] = test: Antimicrobial activity against Escherichia coli 8474 after 20 hrs by broth microdilution method; assay type: functional; settings: Escherichia coli, 8474, 20 h; summary of the method: as §1
[23] = Toxicity in human erythrocytes assessed as hemolytic activity at 600 ug/ml after 1 hr; assay type: cell-based; settings: erythrocyte
Summary of the method: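 Peptides 2-fold serially diluted from 600 to 5 μg/mL in PBS (pH 7.4), mixed 1:1 with 2% washed human erythrocytes in PBS, 37 °C for 1 h. After centrifugation at 1000g, supernatant A405 read. Triton X-100 0.1% as positive control, PBS as negative control.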

Pseudomonas aeruginosa [24] = test: Antimicrobial activity against Pseudomonas aeruginosa PAO1 after 20 hrs by broth microdilution method; assay type: functional; settings: PAO1, 20 h; summary of the method: as §3
Stenotrophomonas [25] = test: Antimicrobial activity against Stenotrophomonas ICB 7569 after 20 hrs by broth microdilution method; assay type: functional; settings: ICB 7569, 20 h; summary of the method: as §1
[26] = Stability in 25% mouse serum assessed as compound remaining at 75 ug/ml after 2 hrs by MALDI-TOF-MS analysis; assay type: ADME, cell-free; settings: read-out: Stability; summary of the method: as §2

Substance: H-VDKPPYLPRPRPPRRIYNR-NH2 [ONCOCIN]
- MIC (Enterobacter cloacae [1]): 0.125 µg/mL
- MIC (Enterobacter cloacae [2]): 0.25 µg/mL
- MIC (Enterobacter cloacae [3]): 0.25 µg/mL
- Activity (Serum [4]): 20%
- MIC (Proteus vulgaris): 4 µg/mL
- MIC (Escherichia coli [5]): 0.5 µg/mL
- Activity (SH-SY5Y): Non-toxic
- MIC (Acinetobacter baumannii [6]): 1 µg/mL
- MIC (Pseudomonas aeruginosa [7]): 4 µg/mL
- MIC (Pseudomonas aeruginosa [8]): 4 µg/mL
- half-life at 75 ug/ml [9]: 70 min
- MIC (Klebsiella pneumoniae): 0.5 µg/mL
- MIC (Enterobacter cloacae [10]): 0.125 µg/mL
- MIC (Stenotrophomonas [11]): 32 µg/mL
- MIC (Acinetobacter baumannii [12]): 0.5 µg/mL
- Activity [13]: Active
- MIC (Escherichia coli [14]): 4 µg/mL
- MIC (Acinetobacter baumannii [15]): 1 µg/mL
- MIC (Pseudomonas aeruginosa [16]): 2 µg/mL
- MIC (Pseudomonas aeruginosa [17]): 2 µg/mL
- half-life at 75 ug/ml [18]: 20 min
- Activity (Serum [19]): 10%
- MIC (Escherichia coli [20]): 1 µg/mL
- MIC (Acinetobacter baumannii [21]): 1 µg/mL
- MIC (Escherichia coli [22]): 0.5 µg/mL
- Activity [23]: Non-toxic
- MIC (Pseudomonas aeruginosa [24]): 2 µg/mL
- MIC (Stenotrophomonas [25]): 8 µg/mL
- remaining at 2 h, 75 ug/ml [26]: 60%
